Experimental data published in ChEMBL document CHEMBL1949557, “Discovery of INCB3284, a Potent, Selective, and Orally Bioavailable hCCR2 Antagonist” (ACS Med Chem Lett, 2011).
pIC50: −log10 of the molar value. Calls of active or inactive are those of the source. The rule behind the calls is not given here.

Columns and labels:
[1] = Tmax in cynomolgus monkey at 30 mg/kg, po; format: ADME, organism-based, Macaca fascicularis; parameters: dose 30 mg/kg, route oral; settings: in vivo
Procedure, shortened: (§1)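 Pharmacokinetics run in rats, dogs, cynomolgus monkeys and chimpanzees, with two animals per species for the iv arm and two per species for the oral arm. Parameters were derived per species and route: CL, Vss and T1/2 from iv dosing; Cmax, Tmax, AUC, T1/2 and F% from oral dosing. Values are reported as mean ± spread.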

[2] = Clearance in cynomolgus monkey at 5 mg/kg, iv; format: ADME, organism-based, Macaca fascicularis; parameters: dose 5 mg/kg, route intravenous; settings: in vivo; procedure, shortened: as §1
[3] = Oral bioavailability in dog at 30 mg/kg; format: ADME, organism-based, Canis lupus familiaris; settings: in vivo; procedure, shortened: as §1
Rattus norvegicus = assay: Oral bioavailability in rat at 10 mg/kg; format: ADME, organism-based; settings: in vivo; procedure, shortened: as §1
[4] = Cmax in dog at 30 mg/kg, po; format: ADME, organism-based, Canis lupus familiaris; parameters: dose 30 mg/kg, route oral; settings: in vivo; procedure, shortened: as §1
[5] = Induction of cytochrome P450 up to 10 uM by luminometric luciferase assay; format: ADME
[6] = Half life in cynomolgus monkey at 5 mg/kg, iv; format: ADME, organism-based, Macaca fascicularis; parameters: dose 5 mg/kg, route intravenous; settings: in vivo; procedure, shortened: as §1
Liver = assay: Metabolic stability in human liver S9 fraction assessed as glutathione adduct formation in presence of glutathione; format: ADME, subcellular
[7] = Tmax in rat at 10 mg/kg, po; format: ADME, organism-based; parameters: dose 10 mg/kg, route oral; settings: in vivo; procedure, shortened: as §1
[8] = Tmax in dog at 30 mg/kg, po; format: ADME, organism-based, Canis lupus familiaris; parameters: dose 30 mg/kg, route oral; settings: in vivo; procedure, shortened: as §1
[9] = AUC in cynomolgus monkey at 30 mg/kg, po; format: ADME, organism-based, Macaca fascicularis; parameters: dose 30 mg/kg, route oral; settings: plasma; procedure, shortened: as §1
[10] = Half life in dog at 30 mg/kg, po; format: ADME, organism-based, Canis lupus familiaris; parameters: dose 30 mg/kg, route oral; settings: in vivo; procedure, shortened: as §1
[11] = Half life in cynomolgus monkey at 30 mg/kg, po; format: ADME, organism-based, Macaca fascicularis; parameters: dose 30 mg/kg, route oral; settings: in vivo; procedure, shortened: as §1
[12] = molecular target: T1, C-C chemokine receptor type 3 (Homo sapiens) (UniProt P51677); assay: Inhibition of CCR3 at 1 uM
T1 sequence (whole entry): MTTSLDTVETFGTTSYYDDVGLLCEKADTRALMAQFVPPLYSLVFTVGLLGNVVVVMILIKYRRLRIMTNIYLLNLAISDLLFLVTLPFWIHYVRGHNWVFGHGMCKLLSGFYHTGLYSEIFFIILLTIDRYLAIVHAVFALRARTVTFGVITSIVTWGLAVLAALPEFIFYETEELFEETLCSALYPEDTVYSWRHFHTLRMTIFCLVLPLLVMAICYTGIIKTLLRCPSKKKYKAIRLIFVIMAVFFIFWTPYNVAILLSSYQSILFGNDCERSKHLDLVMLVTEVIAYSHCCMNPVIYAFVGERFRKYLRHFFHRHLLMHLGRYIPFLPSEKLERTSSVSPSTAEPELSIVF
Procedure, shortened: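 Cerep selectivity panel of over 50 ion channels, transporters, chemokine receptors and other GPCRs. Single test concentration of 1 μM, scored for significant inhibition.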

[13] = Oral bioavailability in chimpanzee at 4 mg/kg; format: ADME, organism-based, Pan troglodytes; settings: in vivo; procedure, shortened: as §1
Cytochrome P450 2C9 = Cytochrome P450 2C9 (Homo sapiens, UniProt P11712); assay: Inhibition of CYP2C9; format: ADME
Sequence of Cytochrome P450 2C9 (P11712 whole entry): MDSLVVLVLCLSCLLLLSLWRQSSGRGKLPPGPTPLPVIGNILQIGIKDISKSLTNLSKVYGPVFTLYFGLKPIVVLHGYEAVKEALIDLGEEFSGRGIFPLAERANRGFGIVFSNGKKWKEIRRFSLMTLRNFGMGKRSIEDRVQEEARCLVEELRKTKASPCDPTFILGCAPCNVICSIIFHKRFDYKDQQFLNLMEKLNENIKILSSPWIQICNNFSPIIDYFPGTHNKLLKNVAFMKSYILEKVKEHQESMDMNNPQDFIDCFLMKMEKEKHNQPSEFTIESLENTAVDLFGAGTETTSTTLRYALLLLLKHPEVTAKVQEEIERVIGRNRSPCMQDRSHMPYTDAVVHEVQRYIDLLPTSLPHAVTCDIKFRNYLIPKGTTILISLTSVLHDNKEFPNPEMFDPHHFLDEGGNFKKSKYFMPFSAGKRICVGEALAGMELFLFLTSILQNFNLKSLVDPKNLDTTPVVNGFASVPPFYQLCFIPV

Tmax [1]: 1.5 h | clearance [2]: 13.7 mL/min/kg | bioavailability [3]: 31% | F (Rattus norvegicus): 20% | Cmax [4]: 7.81 µM | Activity [5]: Not Active | half-life [6]: 2.2 h | Stability (Liver): Stable | Tmax [7]: 4 h | Tmax [8]: 1.5 h | AUC [9]: 9.08 µM·h | half-life [10]: 3.3 h | half-life [11]: 5.1 h | inhibition [12]: inactive | bioavailability [13]: 23% | pIC50 (Cytochrome P450 2C9): < 4.60
SMILES: COc1ccc([C@]2(O)CC[C@H](N3CC[C@@H](NC(=O)CNC(=O)c4cccc(C(F)(F)F)c4)C3)CC2)cn1.CS(=O)(=O)O
